Measured values: PubChem BioAssay
Calls of active or inactive are those of the source. Rule as the data show it, unless noted: active = inhibition above about 30%; inactive = the rest.

How the values were obtained:
[1] = Her2 expression decrease, cell viability multiplex – SKBR3 breast tumor cells, AlphaScreen, ATP viability, primary screen (AID 461;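 active = Her2 level under about 52% in both replicate screens, with viability over 70% of control, limit read from the data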;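 as to Her2 level: lower value means less Her2 protein in the cells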;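 as to viability: percent of carrier control wells set as 100% viability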); details: SKBR3 Her2 protein level, 18-24 h, measured here: SKBR3 viability, ATP luminescence, at 10 µM
[2] = molecular target: Receptor tyrosine-protein kinase erbB-2 (Homo sapiens) (UniProt P04626); test: as above; details: 18-24 h, at 10 µM, stronger effect = lower value
Sequence of Receptor tyrosine-protein kinase erbB-2 (Homo sapiens) (P04626 whole entry, looked up): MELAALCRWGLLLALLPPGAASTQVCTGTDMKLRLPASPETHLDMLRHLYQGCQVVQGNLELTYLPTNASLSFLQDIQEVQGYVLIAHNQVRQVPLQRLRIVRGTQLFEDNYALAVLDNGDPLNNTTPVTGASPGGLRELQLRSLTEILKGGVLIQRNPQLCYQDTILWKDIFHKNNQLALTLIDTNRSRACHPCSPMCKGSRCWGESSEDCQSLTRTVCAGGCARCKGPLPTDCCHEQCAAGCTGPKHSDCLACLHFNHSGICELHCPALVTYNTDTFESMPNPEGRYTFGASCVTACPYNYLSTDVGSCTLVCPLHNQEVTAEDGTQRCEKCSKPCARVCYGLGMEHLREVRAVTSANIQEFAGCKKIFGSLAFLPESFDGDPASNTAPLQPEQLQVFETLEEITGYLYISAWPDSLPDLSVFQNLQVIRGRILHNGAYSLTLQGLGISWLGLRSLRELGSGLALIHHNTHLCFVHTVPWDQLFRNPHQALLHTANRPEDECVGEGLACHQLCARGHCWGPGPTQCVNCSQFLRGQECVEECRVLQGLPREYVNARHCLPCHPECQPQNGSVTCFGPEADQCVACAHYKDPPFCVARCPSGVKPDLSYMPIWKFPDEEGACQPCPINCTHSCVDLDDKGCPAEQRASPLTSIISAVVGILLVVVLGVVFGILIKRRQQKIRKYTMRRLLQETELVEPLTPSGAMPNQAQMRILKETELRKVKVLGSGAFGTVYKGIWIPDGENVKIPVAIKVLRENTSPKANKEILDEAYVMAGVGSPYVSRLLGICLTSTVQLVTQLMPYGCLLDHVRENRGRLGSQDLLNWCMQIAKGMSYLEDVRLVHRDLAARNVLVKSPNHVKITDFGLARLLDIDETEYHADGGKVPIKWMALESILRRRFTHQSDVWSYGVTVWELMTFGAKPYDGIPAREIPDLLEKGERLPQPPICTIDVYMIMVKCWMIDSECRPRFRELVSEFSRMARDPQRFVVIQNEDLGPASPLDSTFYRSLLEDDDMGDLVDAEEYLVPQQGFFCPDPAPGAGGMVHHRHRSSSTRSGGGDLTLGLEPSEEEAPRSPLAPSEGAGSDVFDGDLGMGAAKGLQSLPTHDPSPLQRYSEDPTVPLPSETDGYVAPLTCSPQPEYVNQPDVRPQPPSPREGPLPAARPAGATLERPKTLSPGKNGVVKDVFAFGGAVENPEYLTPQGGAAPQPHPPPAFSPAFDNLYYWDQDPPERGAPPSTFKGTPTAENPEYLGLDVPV

[3] = reduced viability of SK-BR-3 breast cancer cells – cell-based, 24 h, human, pilot screen (AID 572;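 active = viability at or below 10% of carrier control in both of two separate runs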;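 also: compound exposure lasted between 18 and 24 h rather than exactly 24 h; 100% = carrier-treated control wells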); details: SK-BR-3 viability, CellTiter-Glo luminescence, at 10 µM, stronger effect = lower value
[4] = HUVEC growth inhibition – cell-based, human, primary screen (AID 575;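 active = viability at or below 30% in both replicate assays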;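 also: 100% = median of untreated cell wells with 0.1% DMSO on each plate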); details: HUVEC proliferation, CellTiter-Glo luminescence, 72 h; at 10 µM; stronger effect = lower value
Procedure, shortened: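 material = primary HUVEC, no more than 12 passages | input = 1250 cells per well | controls = vehicle and MePR control wells | measured by = CTG luminescence | times = 72 h compound incubation | format = collagen-coated 384-well format | read-out = % viability vs DMSO wells | doses = single 10 µM dose, 0.1% DMSO, from 5x medium stock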

[5] = H69AR cell proliferation blockers – human, duplicate replicates, primary screen (AID 580;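 active = viability at or under a set limit in both replicates, limit being median viability minus 3 SD, cut at about 48% in these data, passing the limit was not always enough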;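 also: 100% = mean luminescence of untreated wells and 0% = no signal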); details: H69AR lung tumor cells viability, ATP luminescence, 72 h; at 10 µM; stronger effect = lower value
[6] = MRP1 drug-resistance reversers in H69AR cells – cell-based, doxorubicin co-treatment, pilot screen (AID 601;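 active = viability loss from added drug above about 55%, and viability with drug at most 40%, in both replicates, limit read from the data, passing the limit was not always enough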); details: CellTiter-Glo, 72 h, at 10 µM; for differential viability (reversal): stronger effect = higher value
[7] = yeast transport mutant growth inhibition pilot in 384-well plates, post-Golgi transport modulator project (AID 636; in the data active = inhibition above about 31%); details: absorbance 615 nm, about 18 h, stronger effect = higher value
[8] = growth suppression of yeast trafficking mutant, preliminary HTS, modulators of trafficking downstream of Golgi apparatus project, 1536-format plate, OD 615 nm (AID 637); details: yeast transport mutant growth, absorbance 615 nm, 18 h; stronger effect = higher value
[9] = H69AR cells + 2 uM doxorubicin, measured here: viability with 2 uM doxorubicin, stronger effect = lower value
[10] = H69AR cells, compound alone cytotoxicity

Row | SMILES | viability [1] [%] | Her2 level [2] | viability [3] | viability [4] | viability [5] | differential viability (reversal) ([6]; H69AR cells + 2 uM doxorubicin) | viability [6, 9] [%] | viability [6, 10] [%] | inhibition [7] | inhibition [8]
1 | CCOC(=O)CSC1=Nc2ccccc2C2=NC(CC(=O)NCc3ccc(OC)cc3)C(=O)N12 (stereo not given) | 117 | 89% (inactive) | 117% (inactive) | 83% (inactive) | 99.7% (inactive) | 2.4% (inactive) | 97.3 | 99.7 | -4.21% (inactive) | -1.27% (inactive)
2 | CCOC(=O)c1c(NC(=O)OC)sc(C(=O)N(C)C)c1C | 109 | 94.5% (inactive) | 109% (inactive) | 112% (inactive) | 108% (inactive) | 20% (inactive) | 87.9 | 108 | -6.89% (inactive) | -4% (inactive)
3 | CCCn1c(N2CCN(CC(=O)Nc3ccc4c(c3)OCCO4)CC2)nc2ccccc21 | 88.5 | 96% (inactive) | 88.5% (inactive) | 87.4% (inactive) | 88.9% (inactive) | 0.63% (inactive) | 88.3 | 88.9 | -6.18% (inactive) | 4.59% (inactive)
4 | CCSCCC(NC1=CC(=O)CC(C)(C)C1)C(=O)O (stereo not given) | 92 | 89% (inactive) | 92% (inactive) | 116% (inactive) | 101% (inactive) | 5.77% (inactive) | 94.8 | 101 | 1.58% (inactive) | -3.45% (inactive)
5 | CCc1nnc(NC(=O)C2CCCN2S(=O)(=O)c2ccc(C)cc2)s1 (stereo not given) | 91.5 | 89.5% (inactive) | 91.5% (inactive) | 117% (inactive) | 117% (inactive) | 5.4% (inactive) | 112 | 117 | -6.35% (inactive) | 6.07% (inactive)
6 | COc1cc(-c2nc(-c3cccc(C(F)(F)F)c3)no2)cc(OC)c1OC | 102 | 99.5% (inactive) | 102% (inactive) | 94.4% (inactive) | 93.4% (inactive) | 10.7% (inactive) | 82.6 | 93.4 | -1.87% (inactive) | -2.58% (inactive)
7 | CCCC(c1nnnn1Cc1ccc(OC)cc1)N1CCN(c2ccccc2OC)CC1 (stereo not given) | 103 | 112% (inactive) | 103% (inactive) | 92.4% (inactive) | 90% (inactive) | -5.73% (inactive) | 95.7 | 90 | -2.47% (inactive) | -2.3% (inactive)
8 | CC(C)(O)C1=NOC(c2ccccc2)C1 (stereo not given) | 98 | 108% (inactive) | 98% (inactive) | 76.2% (inactive) | 71.1% (inactive) | -14.7% (inactive) | 85.8 | 71.1 | -2.57% (inactive) | 1.31% (inactive)
9 | O=S(=O)(c1ccc(S(=O)(=O)N2CCN3CCCC3C2)cc1)N1CCCC1 (stereo not given) | 80.5 | 90.5% (inactive) | 80.5% (inactive) | 104% (inactive) | 98.9% (inactive) | 16.1% (inactive) | 82.8 | 98.9 | -0.77% (inactive) | 0.17% (inactive)
10 | O=C(c1ccccc1F)N1CCN(Cc2cccc(Cl)c2)CC1 | 101 | 104% (inactive) | 101% (inactive) | 107% (inactive) | 100% (inactive) | 16.8% (inactive) | 83.6 | 100 | -5.32% (inactive) | -2.86% (inactive)
11 | Cc1sc2ncn3ncnc3c2c1C | 91 | 96.5% (inactive) | 91% (inactive) | 50.7% (inactive) | 90.5% (inactive) | -8.71% (inactive) | 99.2 | 90.5 | 6.13% (inactive) | 4.26% (inactive)
12 | N#Cc1c(N)c(C(=O)c2ccccc2)n2c1CCCC2 | 103 | 71% (inactive) | 103% (inactive) | 97.7% (inactive) | 93.1% (inactive) | -6.13% (inactive) | 99.2 | 93.1 | -8.92% (inactive) | -0.66% (inactive)
13 | Cc1nc2ncnn2c(N2CCC(C(=O)NC3CCCC3)CC2)c1Cc1ccccc1 | 88 | 95% (inactive) | 88% (inactive) | 91.5% (inactive) | 73.6% (inactive) | 37.8% (inactive) | 35.8 | 73.6 | -5.48% (inactive) | -4.76% (inactive)
14 | Cc1nnc(SCC(=O)N2CCC(C(=O)Nc3nccs3)CC2)n1Cc1ccccc1 | 91.5 | 80% (inactive) | 91.5% (inactive) | 96.2% (inactive) | 91.5% (inactive) | 5.37% (inactive) | 86.1 | 91.5 | -3.87% (inactive) | 0.33% (inactive)
15 | CC(NC(=O)c1ccc(F)cc1)C(c1cccs1)N1CCN(C)CC1 (stereo not given) | 90.5 | 86.5% (inactive) | 90.5% (inactive) | 98% (inactive) | 91.9% (inactive) | 0.16% (inactive) | 91.7 | 91.9 | -6% (inactive) | 3.44% (inactive)
16 | CC1=C(C)C(=O)NC(Nc2nc(C)c3cc(C)cc(C)c3n2)N1 (stereo not given) | 120 | 79.5% (inactive) | 120% (inactive) | 10.6% (active) | 17.2% (active) | 6.29% (inactive) | 10.9 | 17.2 | -3.59% (inactive) | -3% (inactive)

Row | SMILES | viability [1] [%] | Her2 level [2] | viability [3] | viability [4] | viability [5] | differential viability (reversal) ([6]; H69AR cells + 2 uM doxorubicin) | viability [6, 9] [%] | viability [6, 10] [%] | inhibition [7] | inhibition [8]
17 | CCc1ccc(N2CC(C(=O)OCC(=O)Nc3cc(C)on3)CC2=O)cc1 (stereo not given) | 94 | 92% (inactive) | 94% (inactive) | 107% (inactive) | 110% (inactive) | 11.1% (inactive) | 99.2 | 110 | 0.9% (inactive) | -3.83% (inactive)
18 | Cc1ccnc(SCCn2c(N3CCCCC3)nc3c2c(=O)n(C)c(=O)n3C)n1 | 76.5 | 88.5% (inactive) | 76.5% (inactive) | 93.9% (inactive) | 91.2% (inactive) | 3% (inactive) | 88.2 | 91.2 | -5.66% (inactive) | -3% (inactive)
19 | CC(=O)N(C(C)=O)c1cccc2c(N(C(C)=O)C(C)=O)cccc12 | 106 | 94% (inactive) | 106% (inactive) | 97.4% (inactive) | 91.7% (inactive) | -2.88% (inactive) | 94.5 | 91.7 | -4.29% (inactive) | -6% (inactive)
20 | Cc1cc(NC(=O)NC(=O)c2cccc(OC(F)(F)C(F)F)c2)n[nH]1 | 99.5 | 94% (inactive) | 99.5% (inactive) | 80.4% (inactive) | 85.2% (inactive) | -12.8% (inactive) | 98 | 85.2 | -3.73% (inactive) | 20% (inactive)
21 | CN=C(Nc1cc(C)nn1-c1ccccc1)c1ccccc1 | 93 | 95.5% (inactive) | 93% (inactive) | 86.6% (inactive) | 93.6% (inactive) | -3.59% (inactive) | 97.2 | 93.6 | -2% (inactive) | -3.55% (inactive)
22 | COc1cc2c(cc1OC)C(c1cccnc1)CC(=O)N2 (stereo not given) | 106 | 95% (inactive) | 106% (inactive) | 82.2% (inactive) | 97.4% (inactive) | 8.69% (inactive) | 88.7 | 97.4 | -1.73% (inactive) | -0.98% (inactive)
23 | CCNC(=O)c1ccc(NS(=O)(=O)c2ccccc2)cc1 | 124 | 91% (inactive) | 124% (inactive) | 86.1% (inactive) | 90.5% (inactive) | -1.69% (inactive) | 92.2 | 90.5 | 0% (inactive) | 4.1% (inactive)
24 | O=C(Nc1ccc2snnc2c1)N1CCSCC1 | 108 | 104% (inactive) | 108% (inactive) | 103% (inactive) | 98.9% (inactive) | 2.63% (inactive) | 96.2 | 98.9 | 0.77% (inactive) | -0.5% (inactive)
25 | O=C(COC(=O)CCc1c[nH]c2ccccc12)NC1CCS(=O)(=O)C1 (stereo not given) | 87.5 | 96% (inactive) | 87.5% (inactive) | 90.8% (inactive) | 90.1% (inactive) | 1.06% (inactive) | 89.1 | 90.1 | 1.04% (inactive) | -4.76% (inactive)
26 | COc1ccc(Cl)c(NCCC(=O)O)c1 | 88 | 107% (inactive) | 88% (inactive) | 98.6% (inactive) | 95.6% (inactive) | 7.1% (inactive) | 88.5 | 95.6 | -1.37% (inactive) | 9.37% (inactive)
27 | CCCC(=O)Nc1cccc(NC(=O)CN2CCN(c3ccccc3OC)CC2)c1 | 98.5 | 83% (inactive) | 98.5% (inactive) | 96.6% (inactive) | 82.9% (inactive) | -3.71% (inactive) | 86.6 | 82.9 | -5.81% (inactive) | -4.92% (inactive)
28 | CCOc1ccc(N(C(C)=O)C2C=CS(=O)(=O)C2)cc1 (stereo not given) | 91.5 | 90.5% (inactive) | 91.5% (inactive) | 95.7% (inactive) | 94.9% (inactive) | 2.48% (inactive) | 92.4 | 94.9 | -1.87% (inactive) | 0.33% (inactive)
29 | Cc1nnc(SCc2cn3ccsc3n2)n(N)c1=O | 95.5 | 81.5% (inactive) | 95.5% (inactive) | 95% (inactive) | 86.5% (inactive) | -4.16% (inactive) | 90.7 | 86.5 | 0.26% (inactive) | 21.3% (inactive)
30 | COC(=O)c1cc2ccsc2n1CC(=O)Nc1cc(C)cc(C)c1 | 96.5 | 124% (inactive) | 96.5% (inactive) | 64% (inactive) | 84.8% (inactive) | -0.08% (inactive) | 84.8 | 84.8 | 1.92% (inactive) | 14.3% (inactive)
31 | CC1CCN(C(=O)CCNS(=O)(=O)c2ccccc2)CC1 | 110 | 118% (inactive) | 110% (inactive) | 96.7% (inactive) | 92.8% (inactive) | 0.83% (inactive) | 92 | 92.8 | -3.9% (inactive) | -2.06% (inactive)
32 | Cc1cc(Oc2ccccc2)nc(-c2ccccc2)n1 | 100 | 112% (inactive) | 100% (inactive) | 92.7% (inactive) | 99.1% (inactive) | 7.91% (inactive) | 91.2 | 99.1 | -1.17% (inactive) | -5.25% (inactive)
